In article PMC6072465 (MedChemComm, 2017):

Tests used:
[1] = tested on: HCT116 (human colon carcinoma) cancer cells; assay: Oxygen consumption, Seahorse XF-96 Analyzer; type: cell-based; conditions: incubation for 24 hours
Summary of the method: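 HCT116 cells grown in DMEM with 10% heat-inactivated FCS and penicillin/streptomycin at 37 °C, 5% CO2. About 15 000 cells/well adhered overnight, then were exposed to test compounds for 24 h. Cells were washed and held 1 h at 37 °C without CO2 in unbuffered DMEM (5 mM glucose, 2 mM glutamine, pH 7.4). Basal OCR was read, then sequential oligomycin, CCCP, and rotenone/antimycin A. Rates normalized to total well protein.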

HCT116 cells = assay: Cytochrome c release from mitochondria to cytosol; type: cell-based, human; conditions: concentration 3.5 μM
[2] = tested on: caspase-3 in HCT116 cells; assay: Caspase-3 activity with fluorogenic substrate DEVD-AMC, HCT116 cells; type: cell-based, human; conditions: compared with betulinic acid
[3] = tested on: caspase-3 in TET21N cells; assay: Caspase-3 activity with fluorogenic substrate DEVD-AMC, TET21N cells; type: cell-based, human; conditions: compared with betulinic acid

C=C(C)[C@@H]1CC[C@]2(C(=O)O)CC[C@]3(C)[C@H](CC[C@@H]4[C@@]5(C)CC[C@H](O)C(C)(C)[C@@H]5CC[C@]43C)[C@@H]12 [BA, betulinic acid, reference compound]
effect on mitochondrial respiration (oxygen consumption) [1]: ineffective | release of cytochrome c from the mitochondria to the cytosol (HCT116 cells): failed to trigger the release of cytochrome c

C=C(C)[C@@H]1CC[C@]2(C(=O)OCCOCCOCC[P+](c3ccccc3)(c3ccccc3)c3ccccc3)CC[C@]3(C)[C@H](CC[C@@H]4[C@@]5(C)CC[C@H](OC(C)=O)C(C)(C)[C@@H]5CC[C@]43C)[C@@H]12.[Br-] [compound 7, 8′-(Triphenylphosphonio-3′,6′-dioxaoctan-1′-yl)-3β-acetoxylup-20(29)-en-28-oate bromide]
effect on mitochondrial respiration (oxygen consumption) [1]: suppressed respiration in a concentration-dependent manner

C=C(C)[C@@H]1CC[C@]2(C(=O)OCCOCCOCC[P+](c3ccccc3)(c3ccccc3)c3ccccc3)CC[C@]3(C)[C@H](CC[C@@H]4[C@@]5(C)CC[C@H](O)C(C)(C)[C@@H]5CC[C@]43C)[C@@H]12.[Br-] [compound 9, 9′-(Triphenylphosphonio-3′,6′-dioxaoctan-1′-yl)-3β-hydroxylup-20(29)-en-28-oate bromide]
effect on mitochondrial respiration (oxygen consumption) [1]: suppressed respiration in a concentration-dependent manner | activation of caspase-3 [2]: considerably surpassed betulinic acid in the caspase-3 activation | activation of caspase-3 [3]: considerably surpassed betulinic acid in the caspase-3 activation
